Experimental data from ChEMBL document CHEMBL4118244, “Design, synthesis and biological evaluation of benzofuran appended benzothiazepine derivatives as inhibitors of butyrylcholinesterase and antimicrobial agents” (Bioorg Med Chem, 2018).
In brackets after ≈: the same amount, converted by molar mass. Activity calls are given as the source filed them. The calls are words filed in the database; no cut-off is given here.

Key:
[1] = biological target: Acetylcholinesterase (Electrophorus electricus) (UniProt O42275); assay: Inhibition of electric eel AChE using acetylthiocholine iodide as substrate pretreated for 15 mins followed by substrate addition measured for 6 mins by Ellman's method
Chain of Acetylcholinesterase (Electrophorus electricus) (O42275 24-633 limits assumed): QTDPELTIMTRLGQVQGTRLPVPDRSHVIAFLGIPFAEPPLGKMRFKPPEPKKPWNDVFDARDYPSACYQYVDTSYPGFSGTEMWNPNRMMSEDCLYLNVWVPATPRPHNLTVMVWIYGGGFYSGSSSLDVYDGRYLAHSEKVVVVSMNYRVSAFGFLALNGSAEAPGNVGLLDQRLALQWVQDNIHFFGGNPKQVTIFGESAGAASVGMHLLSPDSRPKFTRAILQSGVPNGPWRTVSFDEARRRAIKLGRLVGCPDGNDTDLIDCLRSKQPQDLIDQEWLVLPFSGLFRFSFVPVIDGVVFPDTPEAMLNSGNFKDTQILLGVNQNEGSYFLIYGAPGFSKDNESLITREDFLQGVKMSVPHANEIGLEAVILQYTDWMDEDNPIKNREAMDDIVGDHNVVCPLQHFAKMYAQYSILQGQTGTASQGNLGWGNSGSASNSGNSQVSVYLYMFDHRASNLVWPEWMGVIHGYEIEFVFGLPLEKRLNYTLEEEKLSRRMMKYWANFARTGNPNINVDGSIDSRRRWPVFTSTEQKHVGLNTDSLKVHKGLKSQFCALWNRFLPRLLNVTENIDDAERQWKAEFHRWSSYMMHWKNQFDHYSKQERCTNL
Summary of the method: (§1)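 Ellman spectrophotometric assay in 0.1 M phosphate buffer pH 8.0 with DTNB, 25 °C. AChE (electric eel, Type V-S) or BChE was preincubated 15 min with compound before adding acetylthiocholine iodide or butyrylthiocholine iodide, respectively. Absorbance change at 412 nm was read for 6 min. Five concentrations were tested in triplicate, corrected by a nonenzymatic blank, with a no-inhibitor reference.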

Cholinesterase = Cholinesterase (Equus caballus, UniProt P81908); assay: Inhibition of equine serum BChE using butyrylthiocholine iodide as substrate pretreated for 15 mins followed by substrate addition measured for 6 mins by Ellman's method; summary of the method: as §1
Chain of Cholinesterase (P81908 whole entry): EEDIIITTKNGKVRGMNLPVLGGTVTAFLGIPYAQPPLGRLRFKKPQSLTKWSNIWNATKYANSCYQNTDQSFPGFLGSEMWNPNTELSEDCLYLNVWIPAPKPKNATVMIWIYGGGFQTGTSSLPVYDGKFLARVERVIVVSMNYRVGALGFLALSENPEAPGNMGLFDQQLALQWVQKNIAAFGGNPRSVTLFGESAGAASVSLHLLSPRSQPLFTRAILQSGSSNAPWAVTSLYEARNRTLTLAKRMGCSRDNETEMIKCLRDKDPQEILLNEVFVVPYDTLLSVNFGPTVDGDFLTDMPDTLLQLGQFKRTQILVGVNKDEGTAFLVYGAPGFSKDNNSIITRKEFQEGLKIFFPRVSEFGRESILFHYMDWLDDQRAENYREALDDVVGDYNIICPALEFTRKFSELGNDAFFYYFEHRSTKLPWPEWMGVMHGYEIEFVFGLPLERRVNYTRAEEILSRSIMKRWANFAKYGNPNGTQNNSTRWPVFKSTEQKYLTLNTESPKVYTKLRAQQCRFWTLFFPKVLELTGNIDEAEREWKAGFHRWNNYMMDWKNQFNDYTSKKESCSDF

Shigella dysenteriae [2] = assay: Antibacterial activity against Shigella dysenteriae PTCC 1188; assay type: functional
[3] = tested on: Staphylococcus epidermidis; assay: Antibacterial activity against Staphylococcus epidermidis ATCC 12228; assay type: functional
Bacillus spizizenii [4] = assay: Antibacterial activity against Bacillus subtilis ATCC 6633; assay type: functional
Staphylococcus aureus [5] = assay: Antibacterial activity against Staphylococcus aureus ATCC 29737; assay type: functional
Salmonella paratyphi [6] = assay: Antibacterial activity against Salmonella paratyphi A serotype ATCC 5702 assessed as diameter of inhibition zone at 200 ug per disc after 24 hrs by agar disc diffusion method; assay type: functional, Salmonella enterica subsp. enterica serovar Paratyphi A; conditions: Salmonella enterica, ATCC 5702, 24 h; read-out: DIZ
Summary of the method: (§2)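 Agar disc diffusion. Compounds at 20 mg mL⁻¹ in DMSO, filter-sterilised. 100 µL of 10⁸ CFU mL⁻¹ bacteria spread on nutrient agar. 6 mm discs carried 10 µl (200 µg per disc), with DMSO discs as negative control. Incubation 24 h at 37 °C. Read-out is inhibition zone diameter, mean of 3 repeats (±1 mm).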

Aspergillus brasiliensis [7] = assay: Antifungal activity against Aspergillus brasiliensis PTCC 5011 assessed as diameter of inhibition zone at 200 ug per disc after 72 hrs by agar disc diffusion method; assay type: functional; conditions: for zone of inhibition at 200 µg/disc: PTCC 5011, 72 h, read-out: DIZ
Summary of the method: (§3)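 Agar disc diffusion against mold. Compounds at 20 mg mL⁻¹ in DMSO, filter-sterilised. 6 mm discs carried 10 µl (200 µg per disc), with DMSO discs as negative control. Incubation 72 h at 30 °C. Read-out is growth inhibition zone diameter, mean of 3 repeats (±1 mm).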

[8] = tested on: Staphylococcus epidermidis; assay: Antibacterial activity against Staphylococcus epidermidis ATCC 12228 assessed as diameter of inhibition zone at 200 ug per disc after 24 hrs by agar disc diffusion method; assay type: functional; conditions: ATCC 12228, 24 h, read-out: DIZ; summary of the method: as §2
Aspergillus niger [9] = assay: Antifungal activity against Aspergillus niger ATCC 16404 assessed as diameter of inhibition zone at 200 ug per disc after 72 hrs by agar disc diffusion method; assay type: functional; conditions: for zone of inhibition at 200 µg/disc: ATCC 16404, 72 h, read-out: DIZ; summary of the method: as §3
Klebsiella pneumoniae [10] = assay: Antibacterial activity against Klebsiella pneumoniae ATCC 10031 assessed as diameter of inhibition zone at 200 ug per disc after 24 hrs by agar disc diffusion method; assay type: functional; conditions: ATCC 10031, 24 h, read-out: DIZ; summary of the method: as §2
Pseudomonas aeruginosa [11] = assay: Antibacterial activity against Pseudomonas aeruginosa ATCC 27853 assessed as diameter of inhibition zone at 200 ug per disc after 24 hrs by agar disc diffusion method; assay type: functional; conditions: ATCC 27853, 24 h, read-out: DIZ; summary of the method: as §2
Salmonella paratyphi [12] = assay: Antibacterial activity against Salmonella paratyphi A serotype ATCC 5702; assay type: functional; conditions: Salmonella enterica subsp. enterica serovar Paratyphi A
Pseudomonas aeruginosa [13] = assay: Antibacterial activity against Pseudomonas aeruginosa ATCC 27853; assay type: functional
Escherichia coli [14] = assay: Antibacterial activity against Escherichia coli ATCC 10536; assay type: functional
Escherichia coli [15] = assay: Antibacterial activity against Escherichia coli ATCC 10536 assessed as diameter of inhibition zone at 200 ug per disc after 24 hrs by agar disc diffusion method; assay type: functional; conditions: ATCC 10536, 24 h, read-out: DIZ; summary of the method: as §2
Bacillus spizizenii [16] = assay: Antibacterial activity against Bacillus subtilis ATCC 6633 assessed as diameter of inhibition zone at 200 ug per disc after 24 hrs by agar disc diffusion method; assay type: functional; conditions: ATCC 6633, 24 h, read-out: DIZ; summary of the method: as §2
Aspergillus niger [17] = assay: Antifungal activity against Aspergillus niger ATCC 16404; assay type: functional
Klebsiella pneumoniae [18] = assay: Antibacterial activity against Klebsiella pneumoniae ATCC 10031; assay type: functional
Proteus vulgaris [19] = assay: Antibacterial activity against Proteus vulgaris PTCC 1182 assessed as diameter of inhibition zone at 200 ug per disc after 24 hrs by agar disc diffusion method; assay type: functional; conditions: PTCC 1182, 24 h, read-out: DIZ; summary of the method: as §2
Staphylococcus aureus [20] = assay: Antibacterial activity against Staphylococcus aureus ATCC 29737 assessed as diameter of inhibition zone at 200 ug per disc after 24 hrs by agar disc diffusion method; assay type: functional; conditions: ATCC 29737, 24 h, read-out: DIZ; summary of the method: as §2
Shigella dysenteriae [21] = assay: Antibacterial activity against Shigella dysenteriae PTCC 1188 assessed as diameter of inhibition zone at 200 ug per disc after 24 hrs by agar disc diffusion method; assay type: functional; conditions: PTCC 1188, 24 h, read-out: DIZ; summary of the method: as §2
Candida albicans [22] = assay: Antifungal activity against Candida albicans ATCC 10231; assay type: functional
Candida albicans [23] = assay: Antifungal activity against Candida albicans ATCC 10231 assessed as diameter of inhibition zone at 200 ug per disc after 48 hrs by agar disc diffusion method; assay type: functional; conditions: ATCC 10231, 48 h, read-out: DIZ
Summary of the method: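 Yeast tested by agar disc diffusion. Compounds at 20 mg mL⁻¹ in DMSO, filter-sterilised. 6 mm discs carried 10 µl (200 µg per disc), with DMSO discs as negative control. Incubation 48 h at 30 °C. Zone diameter was averaged over 3 repeats (±1 mm).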

Aspergillus brasiliensis [24] = assay: Antifungal activity against Aspergillus brasiliensis PTCC 5011; assay type: functional
Proteus vulgaris [25] = assay: Antibacterial activity against Proteus vulgaris PTCC 1182; assay type: functional

O=[N+]([O-])c1ccc2oc(C3=Nc4ccccc4SC(c4ccccc4)C3)cc2c1 (centres undefined)
inhibition [1]: inactive | IC50 (Cholinesterase): Not Active

Brc1ccc2oc(C3=Nc4ccccc4SC(c4cccc5ccccc45)C3)cc2c1 (centres undefined)
MIC (Shigella dysenteriae [2]): 50 µg/mL (≈ 103 µM) | MIC [3]: inactive | MIC (Bacillus spizizenii [4]): 5 µg/mL (≈ 10.3 µM) | MIC (Staphylococcus aureus [5]): 5 µg/mL (≈ 10.3 µM) | zone of inhibition at 200 µg/disc (Salmonella paratyphi [6]): < 6 mm | zone of inhibition at 200 µg/disc (Aspergillus brasiliensis [7]): < 6 mm | zone of inhibition at 200 µg/disc [8]: < 6 mm | zone of inhibition at 200 µg/disc (Aspergillus niger [9]): < 6 mm | zone of inhibition at 200 µg/disc (Klebsiella pneumoniae [10]): < 6 mm | zone of inhibition at 200 µg/disc (Pseudomonas aeruginosa [11]): < 6 mm | MIC (Salmonella paratyphi [12]): inactive | MIC (Pseudomonas aeruginosa [13]): inactive | MIC (Escherichia coli [14]): inactive | zone of inhibition at 200 µg/disc (Escherichia coli [15]): < 6 mm | zone of inhibition at 200 µg/disc (Bacillus spizizenii [16]): 12 mm | MIC (Aspergillus niger [17]): inactive | MIC (Klebsiella pneumoniae [18]): inactive | zone of inhibition at 200 µg/disc (Proteus vulgaris [19]): 19 mm | zone of inhibition at 200 µg/disc (Staphylococcus aureus [20]): 10 mm | zone of inhibition at 200 µg/disc (Shigella dysenteriae [21]): 14 mm | MIC (Candida albicans [22]): 25 µg/mL (≈ 51.6 µM) | inhibition [1]: inactive | zone of inhibition at 200 µg/disc (Candida albicans [23]): 14 mm | IC50 (Cholinesterase; read-out: IC50): 17 µM | MIC (Aspergillus brasiliensis [24]): inactive | MIC (Proteus vulgaris [25]): 12.5 µg/mL (≈ 25.8 µM)

NYSTATIN
inhibition zone (IZ) (Aspergillus brasiliensis [7]): 23 mm | inhibition zone (IZ) (Aspergillus niger [9]): 27 mm | MIC (Aspergillus niger [17]): 0.25 µg/mL | MIC (Candida albicans [22]): 0.125 µg/mL | MIC (Aspergillus brasiliensis [24]): 0.5 µg/mL

CO[C@H]1/C=C/O[C@@]2(C)Oc3c(C)c(O)c4c(O)c(c(/C=N/N5CCN(C)CC5)c(O)c4c3C2=O)NC(=O)/C(C)=C\C=C\[C@H](C)[C@H](O)[C@@H](C)[C@@H](O)[C@@H](C)[C@H](OC(C)=O)[C@@H]1C [RIFAMPIN]
MIC (Shigella dysenteriae [2]): 0.25 µg/mL (≈ 0.304 µM) | MIC [3]: 0.25 µg/mL (≈ 0.304 µM) | MIC (Bacillus spizizenii [4]): 0.125 µg/mL (≈ 0.152 µM) | MIC (Staphylococcus aureus [5]): 0.25 µg/mL (≈ 0.304 µM) | zone of inhibition at 200 µg/disc (Salmonella paratyphi [6]): < 6 mm | zone of inhibition at 200 µg/disc [8]: 40 mm | zone of inhibition at 200 µg/disc (Klebsiella pneumoniae [10]): 7 mm | zone of inhibition at 200 µg/disc (Pseudomonas aeruginosa [11]): < 6 mm | MIC (Salmonella paratyphi [12]): inactive | MIC (Pseudomonas aeruginosa [13]): inactive | MIC (Escherichia coli [14]): 0.5 µg/mL (≈ 0.608 µM) | zone of inhibition at 200 µg/disc (Escherichia coli [15]): 11 mm | zone of inhibition at 200 µg/disc (Bacillus spizizenii [16]): 13 mm | MIC (Klebsiella pneumoniae [18]): 0.25 µg/mL (≈ 0.304 µM) | zone of inhibition at 200 µg/disc (Proteus vulgaris [19]): 10 mm | zone of inhibition at 200 µg/disc (Staphylococcus aureus [20]): 10 mm | zone of inhibition at 200 µg/disc (Shigella dysenteriae [21]): 8 mm | MIC (Proteus vulgaris [25]): 0.125 µg/mL (≈ 0.152 µM)

Oc1ccc(C2CC(c3cc4cc(Br)ccc4o3)=Nc3ccccc3S2)cc1 (centres undefined)
inhibition [1]: inactive | IC50 (Cholinesterase; read-out: IC50): 6.5 µM

COc1cccc(C2CC(c3cc4ccccc4o3)=Nc3ccccc3S2)c1 (centres undefined)
inhibition [1]: inactive | IC50 (Cholinesterase; read-out: IC50): 4.1 µM

COc1ccc(C2CC(c3cc4ccccc4o3)=Nc3ccccc3S2)cc1 (centres undefined)
inhibition [1]: inactive | IC50 (Cholinesterase; read-out: IC50): 4 µM

Cc1ccc(C2CC(c3cc4cc(Br)ccc4o3)=Nc3ccccc3S2)cc1 (centres undefined)
inhibition [1]: inactive | IC50 (Cholinesterase; read-out: IC50): 8.5 µM

COc1cccc2cc(C3=Nc4ccccc4SC(c4ccccc4)C3)oc12 (centres undefined)
inhibition [1]: inactive | IC50 (Cholinesterase; read-out: IC50): 2.5 µM

COc1ccccc1C1CC(c2cc3cc(Br)ccc3o2)=Nc2ccccc2S1 (centres undefined)
inhibition [1]: inactive | IC50 (Cholinesterase; read-out: IC50): 1.8 µM

COc1ccccc1C1CC(c2cc3ccccc3o2)=Nc2ccccc2S1 (centres undefined)
inhibition [1]: inactive | IC50 (Cholinesterase; read-out: IC50): 4.8 µM

c1ccc2c(c1)N=C(c1cc3ccccc3o1)CC(c1cccc3ccccc13)S2 (centres undefined)
MIC [3]: 5 µg/mL (≈ 12.3 µM) | MIC (Bacillus spizizenii [4]): inactive | MIC (Staphylococcus aureus [5]): 5 µg/mL (≈ 12.3 µM) | zone of inhibition at 200 µg/disc (Aspergillus brasiliensis [7]): < 6 mm | zone of inhibition at 200 µg/disc [8]: 9 mm | zone of inhibition at 200 µg/disc (Aspergillus niger [9]): < 6 mm | zone of inhibition at 200 µg/disc (Bacillus spizizenii [16]): < 6 mm | MIC (Aspergillus niger [17]): inactive | zone of inhibition at 200 µg/disc (Staphylococcus aureus [20]): 10 mm | MIC (Candida albicans [22]): 25 µg/mL (≈ 61.6 µM) | inhibition [1]: inactive | zone of inhibition at 200 µg/disc (Candida albicans [23]): 14 mm | IC50 (Cholinesterase; read-out: IC50): 63 µM | MIC (Aspergillus brasiliensis [24]): inactive
